Results gathered from unrelated publications.
Compare with care: the assays were run in different laboratories. ≈ marks a conversion by molar mass, not a printed value.

| SMILES | organism | assay | system | setting | measurement | result |
| --- | --- | --- | --- | --- | --- | --- |
| CC(=O)Oc1cccc2c1[nH]c1c(C3=C[C@@]4(OC(C)=O)CC/C=C\CCCCN5CC[C@@H]3[C@]3(C[C@@H]6/C=C\CCCCN6[C@H]34)C5)nccc12 | Mycobacterium intracellulare | microbial killing | – | – | MBC | > 20 µg/mL |
| c1ccc2c(c1)CCc1ccccc1C2OCCN1CCNCC1 | Trypanosoma brucei | parasite growth | – | – | EC50 | 9.32 µM |
| COC(=O)c1cc(-c2cccc(NC(=O)Nc3cccc(Br)c3)c2)on1 | Mycobacteroides chelonae | microbial growth, broth dilution | ATCC35752 | 48 h | MIC | > 64 µg/mL |
| O=C(O)CSc1ncnc2cc(-c3cc4ccccc4s3)sc12 | Murine coronavirus | viral replication | – | 1 µM, 10 h | inhibition | -36% |
| CCC(=O)N1CCN(c2ccc(-n3c(=O)ccc4cnc5ccc(-c6cnc7ccccc7c6)cc5c43)cc2C(F)(F)F)CC1 | Plasmodium berghei | parasite growth, luciferase | human | liver stage | IC50 | 0.41 µM |
| COc1cccc(Cc2cc(C)cc(=O)n2O)c1 | Candida albicans | microbial growth | ATCC90028 | – | MIC80 | 2.3 µM (≈ 0.564 µg/mL) |
| COC(=O)c1cc(-c2cccc(NC(=S)Nc3ccccc3)c2)on1 | Mycobacteroides chelonae | microbial growth, broth dilution | ATCC35752 | 48 h | MIC | > 64 µg/mL |
| Cc1ccc(-c2nc3ccccc3c(=O)n2-c2cccc(O)c2)cc1 | Enterococcus faecium | microbial growth, broth dilution | NCTC7171 | – | MIC | > 128 µg/mL |
| COC(=O)c1cc(-c2cccc(NC(=S)Nc3ccc(F)cc3F)c2)on1 | Mycobacteroides chelonae | microbial growth, broth dilution | ATCC35752 | 48 h | MIC | 16 µg/mL (≈ 41.1 µM) |
| O=C(Nc1cccc(Cl)c1)Nc1ncc(CCNc2ncnc3ccsc23)s1 | Plasmodium berghei | parasite growth, luciferase | human | liver stage | IC50 | 4.2 µM |
| O=c1c2ccccc2nc(/C=C/c2ccc3c(c2)OCO3)n1-c1cccc(O)c1 | Enterococcus faecium | microbial growth, broth dilution | NCTC7171 | – | MIC | > 128 µg/mL |
| COC(=O)c1cc(-c2cccc(NC(=S)Nc3ccc(C)cc3)c2)on1 | Mycobacteroides chelonae | microbial growth, broth dilution | ATCC35752 | 48 h | MIC | > 64 µg/mL |
| O=c1c2ccccc2nc(/C=C/c2cccc(F)c2)n1-c1cccc(O)c1 | Enterococcus faecium | microbial growth, broth dilution | NCTC7171 | – | MIC | 32 µg/mL (≈ 89.3 µM) |
| CCCCCOc1ccc(-c2cc(-c3ccc(C(=O)N[C@H]4C[C@@H](O)[C@@H](O)NC(=O)[C@@H]5[C@@H](O)[C@@H](C)CN5C(=O)[C@H]([C@H](O)CC(N)=O)NC(=O)[C@H]([C@H](O)[C@@H](O)c5ccc(O)c(OS(=O)(=O)O)c5)NC(=O)[C@@H]5C[C@@H](O)CN5C(=O)[C@H]([C@@H](C)O)NC4=O)cc3)no2)cc1 | Candida albicans | biofilm formation | – | 16 µg/mL | inhibition | 47% |
| N#Cc1ccc(/C=C/c2nc3ccccc3c(=O)n2-c2cc[nH]n2)cc1 | Enterococcus faecium | microbial growth, broth dilution | NCTC7171 | – | MIC | > 128 µg/mL |
| COC(=O)c1cc(-c2cccc(NC(=O)Nc3ccc(Cl)cc3Cl)c2)on1 | Mycobacteroides chelonae | microbial growth, broth dilution | ATCC35752 | 48 h | MIC | > 64 µg/mL |
| Cc1ccc(/C=C/c2nc3ccccc3c(=O)n2-c2cccc(O)c2)cc1 | Enterococcus faecium | microbial growth, broth dilution | NCTC7171 | – | MIC | > 128 µg/mL |
| COC(=O)c1cc(-c2cccc(NC(=S)Nc3ccc(C#N)cc3)c2)on1 | Mycobacteroides chelonae | microbial growth, broth dilution | ATCC35752 | 48 h | MIC | 64 µg/mL (≈ 169 µM) |
| O=c1c2ccccc2nc(/C=C/c2ccccc2F)n1-c1cccc(O)c1 | Enterococcus faecium | microbial growth, broth dilution | NCTC7171 | – | MIC | 32 µg/mL (≈ 89.3 µM) |
| Cc1cc(C2CCCCC2)n(O)c(=O)c1 | Candida albicans | microbial growth | ATCC90028 | – | MIC80 | 1.9 µM (≈ 0.394 µg/mL) |
